Measurements published in ChEMBL document CHEMBL1132299, “Phosphinic pseudo-tripeptides as potent inhibitors of matrix metalloproteinases: a structure-activity study” (J Med Chem, 1999).

How the values were obtained:
[1] = biological target: T1, Matrix metalloproteinase-14 (Homo sapiens, UniProt P50281); test: Binding affinity against matrix metalloprotease-14 MTI-MMP.
Outline: (§1)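 Catalytic domains of human MMP-14 and MMP-7 were expressed in E. coli BL21 DE3 pLysS. Buffer 50 mM Tris/HCl pH 6.8, 10 mM CaCl2, 25 °C; 0.2–5 nM enzyme; 6 µM Mca-Pro-Leu-Gly-Leu-Dpa-Ala-Arg-NH2 read by fluorescence (ex 340, em 400 nm) for 30 min. Km: MMP-14 21, MMP-7 67 µM. Five inhibitor concentrations in triplicate; Ki by Horovitz–Levitski method.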

Stromelysin-3 = biological target: T2, Stromelysin-3 (Mus musculus, UniProt Q02853); test: Binding affinity against matrix metalloprotease-11.
T2 sequence (Q02853 whole entry): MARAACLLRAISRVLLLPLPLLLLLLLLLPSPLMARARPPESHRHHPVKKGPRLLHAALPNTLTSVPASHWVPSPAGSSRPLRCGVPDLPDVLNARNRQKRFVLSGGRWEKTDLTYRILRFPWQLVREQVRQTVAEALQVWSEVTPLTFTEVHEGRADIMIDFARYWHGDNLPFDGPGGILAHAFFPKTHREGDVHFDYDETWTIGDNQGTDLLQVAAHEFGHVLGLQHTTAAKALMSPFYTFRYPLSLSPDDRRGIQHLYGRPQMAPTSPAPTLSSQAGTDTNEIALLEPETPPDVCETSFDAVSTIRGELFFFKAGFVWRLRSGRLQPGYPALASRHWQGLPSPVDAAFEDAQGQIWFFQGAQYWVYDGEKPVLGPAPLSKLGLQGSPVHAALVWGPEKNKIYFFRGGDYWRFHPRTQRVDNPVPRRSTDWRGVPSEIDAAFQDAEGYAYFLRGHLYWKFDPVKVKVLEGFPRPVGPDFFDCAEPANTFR
Outline: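 Mouse MMP-11 catalytic domain from E. coli BL21 DE3 pLysS, assayed in stirred quartz cuvettes in 50 mM Tris/HCl pH 6.8, 10 mM CaCl2 at 25 °C. Substrate was Mca-Pro-Leu-Ala-Cys(OMeBn)-Trp-Ala-Arg-Dpa-NH2 (Km 0.2 µM), with fluorescence read-out. Percent inhibition was measured in triplicate at five concentrations (20–80% range), and Ki was derived by the Horovitz–Levitski method.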

[2] = biological target: T3, Matrix metalloproteinase-9 (Homo sapiens, UniProt P14780); test: Binding affinity against matrix metalloprotease-9 (gelatinase-B).
Outline: (§2)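 Full-length human pro-MMP-2, -9 and -8 were expressed in NSO myeloma cells and activated with 4-aminophenylmercuric acetate just before use. Run at 25 °C in 50 mM Tris/HCl pH 6.8, 10 mM CaCl2, with 0.2–5 nM enzyme and 6 µM Mca-Pro-Leu-Gly-Leu-Dpa-Ala-Arg-NH2; fluorescence 340/400 nm, 30 min. Km: MMP-2 49, MMP-9 14, MMP-8 61 µM. Triplicate, five inhibitor levels; Ki by Horovitz–Levitski.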

[3] = biological target: T4, Interstitial collagenase (Homo sapiens) (UniProt P03956); test: In vitro inhibition of MMP-1 at 2 uM.
T4 sequence (whole entry): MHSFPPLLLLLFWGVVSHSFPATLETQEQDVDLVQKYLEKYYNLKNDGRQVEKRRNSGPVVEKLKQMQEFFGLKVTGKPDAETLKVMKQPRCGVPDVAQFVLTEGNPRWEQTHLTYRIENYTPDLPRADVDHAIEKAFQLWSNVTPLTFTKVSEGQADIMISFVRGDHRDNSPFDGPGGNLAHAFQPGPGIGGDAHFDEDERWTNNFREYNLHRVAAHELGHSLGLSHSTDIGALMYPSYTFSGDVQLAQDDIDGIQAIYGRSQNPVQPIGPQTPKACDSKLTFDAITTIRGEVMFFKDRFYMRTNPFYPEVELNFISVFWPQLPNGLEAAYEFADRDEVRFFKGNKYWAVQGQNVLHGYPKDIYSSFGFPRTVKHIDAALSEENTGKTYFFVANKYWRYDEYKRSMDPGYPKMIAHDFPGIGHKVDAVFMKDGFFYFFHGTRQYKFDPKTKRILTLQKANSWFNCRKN

Neutrophil collagenase [4] = biological target: T5, Neutrophil collagenase (Homo sapiens, UniProt P22894); test: Inhibition of matrix metalloprotease-8; outline: as §2
Target sequence in this assay (P22894 whole entry): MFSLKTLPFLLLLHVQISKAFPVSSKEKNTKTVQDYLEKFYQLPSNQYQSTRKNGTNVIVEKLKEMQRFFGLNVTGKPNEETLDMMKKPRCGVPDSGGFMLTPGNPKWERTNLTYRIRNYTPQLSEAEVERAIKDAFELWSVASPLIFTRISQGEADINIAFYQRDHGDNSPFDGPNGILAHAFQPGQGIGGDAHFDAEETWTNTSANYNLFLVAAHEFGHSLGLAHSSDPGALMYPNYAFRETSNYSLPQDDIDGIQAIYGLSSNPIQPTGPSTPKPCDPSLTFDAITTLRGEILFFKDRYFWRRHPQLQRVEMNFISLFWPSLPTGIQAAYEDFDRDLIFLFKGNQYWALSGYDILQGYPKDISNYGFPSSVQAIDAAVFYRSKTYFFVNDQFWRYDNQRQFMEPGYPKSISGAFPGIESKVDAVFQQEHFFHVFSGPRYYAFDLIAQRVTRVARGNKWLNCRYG

[5] = biological target: T6, 72 kDa type IV collagenase (Homo sapiens, UniProt P08253); test: Binding affinity against matrix metalloprotease-2 (gelatinase-A).; outline: as §2
Target sequence in this assay (P08253 whole entry): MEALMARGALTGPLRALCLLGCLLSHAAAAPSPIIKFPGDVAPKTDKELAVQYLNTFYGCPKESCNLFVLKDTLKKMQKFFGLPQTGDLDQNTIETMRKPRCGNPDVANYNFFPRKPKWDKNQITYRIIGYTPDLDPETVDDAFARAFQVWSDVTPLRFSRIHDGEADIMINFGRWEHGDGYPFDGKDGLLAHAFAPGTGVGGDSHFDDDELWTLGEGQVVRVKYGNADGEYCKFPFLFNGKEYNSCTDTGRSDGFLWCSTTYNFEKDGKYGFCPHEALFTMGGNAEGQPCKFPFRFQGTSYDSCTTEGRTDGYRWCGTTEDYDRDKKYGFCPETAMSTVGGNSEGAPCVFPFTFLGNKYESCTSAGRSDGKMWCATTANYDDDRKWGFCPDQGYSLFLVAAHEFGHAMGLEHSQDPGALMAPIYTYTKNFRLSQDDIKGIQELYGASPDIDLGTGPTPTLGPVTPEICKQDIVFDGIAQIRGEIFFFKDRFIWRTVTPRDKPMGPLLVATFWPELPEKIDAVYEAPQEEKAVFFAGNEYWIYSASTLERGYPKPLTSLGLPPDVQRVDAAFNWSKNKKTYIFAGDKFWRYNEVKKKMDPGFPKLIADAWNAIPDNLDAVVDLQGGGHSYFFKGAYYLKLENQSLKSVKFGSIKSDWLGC

[6] = biological target: T7, Matrilysin (Homo sapiens) (UniProt P09237); test: In vitro inhibition of MMP-7 at 2 uM.
T7 sequence (whole entry): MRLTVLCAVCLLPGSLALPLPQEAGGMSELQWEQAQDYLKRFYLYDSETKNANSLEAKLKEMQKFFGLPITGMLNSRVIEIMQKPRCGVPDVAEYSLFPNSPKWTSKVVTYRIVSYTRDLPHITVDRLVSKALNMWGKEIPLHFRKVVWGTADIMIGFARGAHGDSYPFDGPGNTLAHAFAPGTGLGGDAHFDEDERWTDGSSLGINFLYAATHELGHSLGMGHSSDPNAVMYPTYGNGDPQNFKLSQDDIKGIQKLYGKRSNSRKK

[7] = biological target: T6, 72 kDa type IV collagenase; test: Inhibition of MMP-2 gelatinase-A at 2 uM
Target sequence in this assay (P08253 110-660 limits assumed): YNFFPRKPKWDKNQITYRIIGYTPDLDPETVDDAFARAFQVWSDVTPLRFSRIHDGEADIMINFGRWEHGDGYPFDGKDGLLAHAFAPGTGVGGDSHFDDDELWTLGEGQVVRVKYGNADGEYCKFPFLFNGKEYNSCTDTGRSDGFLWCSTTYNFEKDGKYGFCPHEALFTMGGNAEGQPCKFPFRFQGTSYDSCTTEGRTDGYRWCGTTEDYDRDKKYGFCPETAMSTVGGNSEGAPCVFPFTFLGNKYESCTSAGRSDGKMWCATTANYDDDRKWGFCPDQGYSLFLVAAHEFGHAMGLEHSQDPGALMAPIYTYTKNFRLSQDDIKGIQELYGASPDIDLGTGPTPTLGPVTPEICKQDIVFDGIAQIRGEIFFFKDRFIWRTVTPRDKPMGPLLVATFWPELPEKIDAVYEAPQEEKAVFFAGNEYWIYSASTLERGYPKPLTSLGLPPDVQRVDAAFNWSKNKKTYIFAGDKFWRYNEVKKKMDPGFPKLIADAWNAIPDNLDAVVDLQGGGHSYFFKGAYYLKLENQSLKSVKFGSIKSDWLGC

[8] = biological target: T1, Matrix metalloproteinase-14; test: Inhibition of MMP-14 membrane-type-MMP at 10 uM
Outline: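 Human MMP-14 catalytic domain, expressed in E. coli BL21 DE3 pLysS. Assay in 50 mM Tris/HCl pH 6.8 with 10 mM CaCl2 at 25 °C, using 0.2–5 nM enzyme and 6 μM Mca-Pro-Leu-Gly-Leu-Dpa-Ala-Arg-NH2. Reaction started by adding substrate; fluorescence read at 400 nm (ex 340 nm) over 30 min. Time-dependent inhibitors were preincubated with enzyme for at least 1 h. Percent inhibition from triplicates.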

[9] = biological target: T3, Matrix metalloproteinase-9; test: Inhibition of Matrix metalloprotease-9, gelatinase-B at 2 uM
Neutrophil collagenase [10] = biological target: T5, Neutrophil collagenase; test: Compound was tested for its binding affinity against MMP-8 HNC at 1 uM
Target sequence in this assay (P22894 101-467 limits assumed): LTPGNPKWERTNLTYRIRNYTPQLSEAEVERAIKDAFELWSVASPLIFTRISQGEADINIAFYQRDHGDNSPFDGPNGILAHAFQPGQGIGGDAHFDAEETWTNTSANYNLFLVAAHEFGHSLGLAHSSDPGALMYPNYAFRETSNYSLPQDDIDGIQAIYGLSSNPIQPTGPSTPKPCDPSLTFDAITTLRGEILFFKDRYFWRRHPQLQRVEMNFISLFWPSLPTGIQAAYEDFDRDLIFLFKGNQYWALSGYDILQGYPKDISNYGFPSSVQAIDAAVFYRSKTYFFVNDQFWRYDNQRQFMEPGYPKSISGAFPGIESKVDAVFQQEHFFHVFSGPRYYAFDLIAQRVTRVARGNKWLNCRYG

[11] = biological target: T4, Interstitial collagenase (Homo sapiens); test: Inhibition of matrix metalloprotease-1; settings: concentration not given here
Outline: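 Human full-length pro-MMP-1 was expressed in NSO myeloma cells and activated just before use with trypsin (10 µg/mL, 25 min, 25 °C), then BPTI (100 µg/mL). Assay: 50 mM Tris/HCl pH 6.8, 10 mM CaCl2, 25 °C, 0.2–5 nM enzyme, 6 µM Mca-Pro-Leu-Gly-Leu-Dpa-Ala-Arg-NH2, fluorescence 340/400 nm over 30 min. Km 100 µM. Triplicate inhibition at five concentrations (20–80% range) gave Ki by the Horovitz–Levitski method.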

[12] = biological target: T7, Matrilysin (Homo sapiens); test: (§3) Inhibition of Matrix metalloprotease-7 Matrilysin; outline: as §1
Matrilysin = biological target: T8, Matrilysin (Homo sapiens, UniProt P09237); test: as §3; outline: as §1
T8 sequence (P09237 whole entry): T7 sequence (whole entry)

[13] = biological target: T9, Stromelysin-3 (Mus musculus) (UniProt Q02853); settings: Homo sapiens; 1 uM
T9 sequence (whole entry): T2 sequence (Q02853 whole entry)

[14] = biological target: T4, Interstitial collagenase (Homo sapiens); test: Inhibition of matrix metalloprotease-1 at 5 uM
[15] = biological target: T9, Stromelysin-3 (Mus musculus); test: Inhibition of MMP-11, stromelysin-3 at 1 uM

T3 sequence (P14780 whole entry): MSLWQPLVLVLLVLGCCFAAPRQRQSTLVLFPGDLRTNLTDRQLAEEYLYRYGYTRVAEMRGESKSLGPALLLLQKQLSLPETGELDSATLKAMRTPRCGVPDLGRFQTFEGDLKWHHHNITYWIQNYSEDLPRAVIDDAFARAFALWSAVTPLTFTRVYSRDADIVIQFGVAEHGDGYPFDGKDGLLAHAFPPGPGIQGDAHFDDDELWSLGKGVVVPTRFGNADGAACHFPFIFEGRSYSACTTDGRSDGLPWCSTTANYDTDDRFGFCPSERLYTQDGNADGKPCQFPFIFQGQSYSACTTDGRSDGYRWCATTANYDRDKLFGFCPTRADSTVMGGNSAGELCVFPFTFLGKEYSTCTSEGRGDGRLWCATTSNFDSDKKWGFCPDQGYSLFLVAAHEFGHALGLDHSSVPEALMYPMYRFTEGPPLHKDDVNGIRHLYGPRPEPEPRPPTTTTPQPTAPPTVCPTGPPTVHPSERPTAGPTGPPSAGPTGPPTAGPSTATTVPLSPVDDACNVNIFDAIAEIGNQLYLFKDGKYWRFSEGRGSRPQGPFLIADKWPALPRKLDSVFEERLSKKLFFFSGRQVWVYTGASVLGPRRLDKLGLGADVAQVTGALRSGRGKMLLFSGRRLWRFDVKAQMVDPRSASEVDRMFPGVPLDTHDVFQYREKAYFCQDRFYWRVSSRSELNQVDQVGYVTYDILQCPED

Row | SMILES | Ki [1] [nM] | Ki (Stromelysin-3) [nM] | Ki [2] [nM] | inhibition [3] [%] | Ki (Neutrophil collagenase [4]) [nM] | Ki [5] [nM] | inhibition [6] [%] | further results
1 | NC(=O)C(Cc1c[nH]c2ccccc12)NC(=O)C(CCCc1ccccc1)CP(=O)(O)C(Cc1ccccc1)NC(=O)CNc1cc(Cl)ccc1O (stereo not drawn) | 63 | 10 | 34 | 72 | 7.5 | 30 | 65 | –
2 | CC(NC(=O)OCc1ccccc1)P(=O)(O)CC(CSCc1ccccc1)C(=O)NC(Cc1c[nH]c2ccccc12)C(N)=O (stereo not drawn) | – | – | – | 45 | < 0.5 | – | 2 | –
3 | NC(=O)C(Cc1c[nH]c2ccccc12)NC(=O)C(COCc1ccccc1)CP(=O)(O)C(Cc1ccccc1)NC(=O)OCc1ccccc1 (stereo not drawn) | – | – | – | 9 | – | – | 3 | –
4 | NC(=O)C(Cc1c[nH]c2ccccc12)NC(=O)C(CCc1ccccc1)CP(=O)(O)C(Cc1ccccc1)NC(=O)OCc1ccccc1 (stereo not drawn) | – | – | – | 10 | – | – | 7 | –
5 | CC(CP(=O)(O)C(Cc1ccccc1)NC(=O)OCc1ccccc1)C(=O)NC(Cc1c[nH]c2ccccc12)C(N)=O (stereo not drawn) | – | – | – | 20 | – | – | 0 | inhibition [7]: 0%; inhibition [8]: 0%; inhibition [9]: 0%; inhibition (Neutrophil collagenase [10]): 9%
6 | CC(C)CC(NC(=O)OCc1ccccc1)C(=O)NC(Cc1ccccc1)P(=O)(O)CC(CCCc1ccccc1)C(=O)NC(Cc1c[nH]c2ccccc12)C(N)=O (stereo not drawn) | 53 | 6 | 22 | – | 7 | 40 | – | inhibition [11]: 32%; inhibition [12]: 45%
7 | CC(C)CC(CP(=O)(O)C(Cc1ccccc1)NC(=O)OCc1ccccc1)C(=O)NC(Cc1c[nH]c2ccccc12)C(N)=O (stereo not drawn) | 192 | 22 | 65 | 45 | 40 | 202 | – | Ki (Matrilysin): 210 nM
8 | CC(NC(=O)OCc1ccccc1)P(=O)(O)CC(Cc1ccccc1)C(=O)NC(Cc1c[nH]c2ccccc12)C(N)=O (stereo not drawn) | – | – | – | 24 | – | – | 8 | –
9 | CCCCCCCC(CP(=O)(O)C(Cc1ccccc1)NC(=O)OCc1ccccc1)C(=O)NC(Cc1c[nH]c2ccccc12)C(N)=O (stereo not drawn) | 271 | 34 | 30 | 27 | 6 | 75 | 4 | –
10 | CC(NC(=O)OCc1ccccc1)P(=O)(O)CC(CCc1ccccc1)C(=O)NC(Cc1c[nH]c2ccccc12)C(N)=O (stereo not drawn) | – | – | – | 23 | – | – | 3 | –
11 | NC(=O)[C@@H](Cc1c[nH]c2ccccc12)NC(=O)C(CCCc1ccccc1)CP(=O)(O)C(Cc1ccccc1)NC(=O)OCc1ccccc1 (stereo partly drawn) | 105 | 5 | 10 | 23 | 2.5 | 20 | 8 | –
12 | NC(=O)C(Cc1c[nH]c2ccccc12)NC(=O)C(CCCc1ccccc1)CP(=O)(O)C(Cc1ccccc1)NC(=O)c1cc2cc(Cl)cc(Cl)c2oc1=O (stereo not drawn) | 217 | 5 | 110 | 62 | 17 | 100 | 52 | –
13 | NC(=O)C(Cc1c[nH]c2ccccc12)NC(=O)C(CCc1ccc2ccccc2c1)CP(=O)(O)C(Cc1ccccc1)NC(=O)OCc1ccccc1 (stereo not drawn) | 125 | 12 | 55 | 0 | 34 | 30 | – | Ki (Matrilysin): 2100 nM
14 | CC(NC(=O)OCc1ccccc1)P(=O)(O)CC(COCc1ccccc1)C(=O)NC(Cc1c[nH]c2ccccc12)C(N)=O (stereo not drawn) | – | – | – | 15 | – | – | 1 | –
15 | NC(=O)[C@H](Cc1c[nH]c2ccccc12)NC(=O)C(CCCc1ccccc1)CP(=O)(O)C(Cc1ccccc1)NC(=O)OCc1ccccc1 (stereo partly drawn) | – | – | – | 0 | – | – | 0 | inhibition [7]: 6%; inhibition [13]: 1%; inhibition [9]: 14%; inhibition (Neutrophil collagenase [10]): 2%
16 | NC(=O)C(Cc1c[nH]c2ccccc12)NC(=O)C(CCCc1ccccc1)CP(=O)(O)C(Cc1ccccc1)NC(=O)COCc1ccccc1 (stereo not drawn) | – | – | – | 43 | – | – | 52 | –
17 | NC(=O)C(Cc1c[nH]c2ccccc12)NC(=O)C(CCCCc1ccccc1)CP(=O)(O)C(Cc1ccccc1)NC(=O)OCc1ccccc1 (stereo not drawn) | 580 | 33 | 70 | 5 | 4.3 | 145 | 7 | –
18 | NC(=O)C(Cc1c[nH]c2ccccc12)NC(=O)C(CCCc1ccccc1)CP(=O)(O)C(Cc1ccccc1)NC(=O)CNc1ccccc1 (stereo not drawn) | 73 | 15 | 6 | 49 | 4.5 | 17 | 28 | –
19 | CC(NC(=O)OCc1ccccc1)P(=O)(O)CC(CCCc1ccccc1)C(=O)NC(Cc1c[nH]c2ccccc12)C(N)=O (stereo not drawn) | – | – | – | 30 | – | – | 4 | –
20 | NC(=O)C(Cc1c[nH]c2ccccc12)NC(=O)C(Cc1ccc2ccccc2c1)CP(=O)(O)C(Cc1ccccc1)NC(=O)OCc1ccccc1 (stereo not drawn) | 1350 | 74 | 675 | – | 230 | 330 | – | Ki (Matrilysin): 1800 nM; inhibition [14]: 0%
21 | COc1ccc(CSCC(CP(=O)(O)C(Cc2ccccc2)NC(=O)OCc2ccccc2)C(=O)NC(Cc2c[nH]c3ccccc23)C(N)=O)cc1 (stereo not drawn) | 22 | 2 | 3 | 13 | 0.7 | 6 | 20 | –
22 | CC(NC(=O)C(CCCc1ccccc1)CP(=O)(O)C(Cc1ccccc1)NC(=O)OCc1ccccc1)C(N)=O (stereo not drawn) | – | – | – | 9 | – | – | 0 | inhibition [7]: 31%; inhibition [9]: 45%; inhibition [15]: 20%
23 | CC(=O)NC(Cc1ccccc1)P(=O)(O)CC(CCCc1ccccc1)C(=O)NC(Cc1c[nH]c2ccccc12)C(N)=O (stereo not drawn) | – | – | – | 43 | – | – | 28 | –
